# Assay results published in PMC10582660 (Clinical and Translational Science, 2023).
# Several values for one entry are separate records, joined by “and”; a condition that tells them apart may be missing. Equal values may be shown once.
# Experiments:
# OATP1B3 = biological target: T1, OATP1B3 (Homo sapiens, UniProt Q9NPD5); test: Raloxifene as a substrate for uptake transporters; format: in vitro ADME; details: raloxifene 1, 10 μM, 2, 20 min, two‐fold cutoff
# T1 sequence (Q9NPD5 1-702): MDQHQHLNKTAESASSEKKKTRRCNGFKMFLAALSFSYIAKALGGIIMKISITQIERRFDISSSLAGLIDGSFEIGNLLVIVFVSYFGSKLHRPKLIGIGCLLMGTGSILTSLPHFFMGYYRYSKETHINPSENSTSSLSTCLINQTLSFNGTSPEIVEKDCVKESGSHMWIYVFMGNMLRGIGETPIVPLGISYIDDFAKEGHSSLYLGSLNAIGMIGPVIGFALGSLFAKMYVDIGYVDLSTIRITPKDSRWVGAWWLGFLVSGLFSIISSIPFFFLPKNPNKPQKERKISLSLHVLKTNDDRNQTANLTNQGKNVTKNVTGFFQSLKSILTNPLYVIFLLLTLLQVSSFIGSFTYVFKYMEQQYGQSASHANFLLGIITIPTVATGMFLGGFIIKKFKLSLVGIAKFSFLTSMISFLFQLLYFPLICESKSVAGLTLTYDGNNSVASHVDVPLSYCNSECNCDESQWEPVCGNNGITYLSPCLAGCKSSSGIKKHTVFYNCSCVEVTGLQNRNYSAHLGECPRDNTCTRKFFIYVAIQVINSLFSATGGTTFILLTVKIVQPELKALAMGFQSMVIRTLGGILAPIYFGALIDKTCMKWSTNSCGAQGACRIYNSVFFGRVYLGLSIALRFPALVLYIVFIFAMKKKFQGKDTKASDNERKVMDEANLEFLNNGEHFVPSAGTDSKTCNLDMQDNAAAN
# Summary of the method: (§1)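 Uptake of test compound (1 and 10 μM, 2 and 20 min) measured in transporter-expressing HEK293 or MDCKII cells or inside-out membrane vesicles. Run with positive-control probe substrates and inhibitors, plus empty-vector or untransfected control cells. Fold-accumulation relative to control cells judged against a two-fold cutoff for substrate status.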
# [1] = after oral administration; cited from earlier work
# OCT2 = biological target: T2, OCT2 (Homo sapiens, UniProt O15244); test: Raloxifene as a substrate for uptake transporters; format: in vitro ADME; details: raloxifene 1, 10 μM, 2, 20 min, two‐fold cutoff
# T2 sequence (O15244 1-555): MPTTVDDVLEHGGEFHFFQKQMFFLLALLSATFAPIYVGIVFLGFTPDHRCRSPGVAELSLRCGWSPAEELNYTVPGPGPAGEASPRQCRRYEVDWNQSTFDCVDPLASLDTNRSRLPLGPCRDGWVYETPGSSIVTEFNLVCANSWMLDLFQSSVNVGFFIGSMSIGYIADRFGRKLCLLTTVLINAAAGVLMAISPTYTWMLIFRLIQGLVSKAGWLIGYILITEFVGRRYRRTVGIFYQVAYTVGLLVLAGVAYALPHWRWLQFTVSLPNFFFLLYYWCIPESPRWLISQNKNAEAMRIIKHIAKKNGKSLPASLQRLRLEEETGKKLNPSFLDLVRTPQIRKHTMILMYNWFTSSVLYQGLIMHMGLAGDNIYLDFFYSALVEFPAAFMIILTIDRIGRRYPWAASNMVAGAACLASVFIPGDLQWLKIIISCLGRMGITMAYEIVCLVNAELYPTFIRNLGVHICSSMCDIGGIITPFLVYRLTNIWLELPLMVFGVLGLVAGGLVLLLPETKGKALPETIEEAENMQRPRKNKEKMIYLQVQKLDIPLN
# Summary of the method: as §1
# [2] = Follow-up exploratory clinical study: raloxifene stool recovery; format: in vivo, human; details: for Raloxifene dose recovery0–48h in stool, geometric mean (CV%): stool 0 to 48 h relative to dose
# Summary of the method: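 Stool collected within 48 h pre-dose and all movements 0–24 and 24–48 h post-dose (water vs acute green tea arms), held at −20°C. Blended with water (1:2.5 by weight), stored at −80°C. Methanol/0.1% formic acid extraction with internal standards. 1×, 10× and 100× dilutions dried, reconstituted, quantified by UHPLC–MS/MS (calibration 0.06–400 nM). Recovery 0–48 h expressed as % of administered dose.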
# OATP2B1 = biological target: T3, OATP2B1 (Homo sapiens, UniProt O94956); test: Raloxifene as a substrate for uptake transporters; format: in vitro ADME; details: raloxifene 1, 10 μM, 2, 20 min, two‐fold cutoff
# T3 sequence (O94956 1-709): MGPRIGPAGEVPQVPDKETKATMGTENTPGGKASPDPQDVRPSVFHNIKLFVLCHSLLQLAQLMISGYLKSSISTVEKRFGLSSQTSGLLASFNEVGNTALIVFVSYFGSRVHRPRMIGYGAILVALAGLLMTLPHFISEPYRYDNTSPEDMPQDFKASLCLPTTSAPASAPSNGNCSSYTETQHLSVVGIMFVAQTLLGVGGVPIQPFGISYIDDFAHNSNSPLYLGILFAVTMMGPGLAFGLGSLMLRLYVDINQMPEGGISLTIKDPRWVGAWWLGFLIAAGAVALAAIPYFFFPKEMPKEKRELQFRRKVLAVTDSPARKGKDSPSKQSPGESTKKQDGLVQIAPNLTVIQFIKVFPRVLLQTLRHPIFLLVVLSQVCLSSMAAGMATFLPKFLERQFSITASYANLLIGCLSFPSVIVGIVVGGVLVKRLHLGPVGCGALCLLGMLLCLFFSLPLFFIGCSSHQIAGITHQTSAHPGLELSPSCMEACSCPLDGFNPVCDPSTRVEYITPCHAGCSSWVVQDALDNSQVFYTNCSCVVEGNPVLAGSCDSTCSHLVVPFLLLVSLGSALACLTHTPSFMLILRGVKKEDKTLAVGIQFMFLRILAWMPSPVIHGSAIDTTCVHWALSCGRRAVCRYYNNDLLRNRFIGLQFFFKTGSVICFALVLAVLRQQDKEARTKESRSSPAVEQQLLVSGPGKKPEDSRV
# Summary of the method: as §1
smiles,measurement,setting,value
"O=C(c1ccc(OCCN2CCCCC2)cc1)c1c(-c2ccc(O)cc2)sc2cc(O)ccc12 [Raloxifene, raloxifene, reference compound]",fold‐accumulation,OATP1B3,1.56–1.70
same,oral bioavailability,[1],< 2%
same,fold‐accumulation,OCT2,0.90–1.15
same,Raloxifene dose recovery0–48h green tea/baseline ratio (90% CI),[2]; acute green tea vs baseline,1.05 (0.45–2.43)
same,Percentage change in raloxifene stool recovery,"[2]; baseline to acute green tea, individual participants",−70% and 440% and −80% and 300% and 10% and −14%
same,Raloxifene stool recovery,"[2]; baseline, individual participants no. 8, 11, 12, 16, 17, 18",1.7% and 0.27% and 93.8% and 18.0% and 17.4% and 69.8%
same,"Raloxifene dose recovery0–48h in stool, geometric mean (CV%)",[2]; acute green tea,10.6 (103) %
same,"Raloxifene dose recovery0–48h in stool, geometric mean (CV%)",[2]; baseline,10.1 (115) %
same,fold‐accumulation,OATP2B1,0.82–1.00
